Consider two molecules from ChEMBL document CHEMBL1122788, “Quantitative relationships between alpha-adrenergic activity and binding affinity of alpha-adrenoceptor agonists and antagonists” (J Med Chem, 1984).

The target in assay [1] is T1, Adrenergic receptor alpha-1 (Rattus norvegicus, UniProt P15823+P23944+P43140).
T1 sequence (P15823 whole entry): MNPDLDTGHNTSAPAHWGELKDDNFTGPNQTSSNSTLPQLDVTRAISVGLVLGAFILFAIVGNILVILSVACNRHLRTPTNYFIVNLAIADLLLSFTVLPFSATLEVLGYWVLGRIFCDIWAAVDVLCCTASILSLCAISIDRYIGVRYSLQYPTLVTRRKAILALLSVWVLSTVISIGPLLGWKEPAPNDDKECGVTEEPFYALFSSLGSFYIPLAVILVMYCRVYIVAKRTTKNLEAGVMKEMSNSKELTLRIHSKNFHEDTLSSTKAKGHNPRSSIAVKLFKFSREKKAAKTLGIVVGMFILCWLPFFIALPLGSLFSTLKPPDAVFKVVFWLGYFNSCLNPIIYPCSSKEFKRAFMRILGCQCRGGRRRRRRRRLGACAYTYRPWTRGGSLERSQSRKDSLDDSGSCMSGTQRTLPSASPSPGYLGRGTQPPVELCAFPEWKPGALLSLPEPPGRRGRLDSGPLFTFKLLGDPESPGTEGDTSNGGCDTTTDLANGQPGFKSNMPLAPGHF
T1 sequence (P23944 whole entry): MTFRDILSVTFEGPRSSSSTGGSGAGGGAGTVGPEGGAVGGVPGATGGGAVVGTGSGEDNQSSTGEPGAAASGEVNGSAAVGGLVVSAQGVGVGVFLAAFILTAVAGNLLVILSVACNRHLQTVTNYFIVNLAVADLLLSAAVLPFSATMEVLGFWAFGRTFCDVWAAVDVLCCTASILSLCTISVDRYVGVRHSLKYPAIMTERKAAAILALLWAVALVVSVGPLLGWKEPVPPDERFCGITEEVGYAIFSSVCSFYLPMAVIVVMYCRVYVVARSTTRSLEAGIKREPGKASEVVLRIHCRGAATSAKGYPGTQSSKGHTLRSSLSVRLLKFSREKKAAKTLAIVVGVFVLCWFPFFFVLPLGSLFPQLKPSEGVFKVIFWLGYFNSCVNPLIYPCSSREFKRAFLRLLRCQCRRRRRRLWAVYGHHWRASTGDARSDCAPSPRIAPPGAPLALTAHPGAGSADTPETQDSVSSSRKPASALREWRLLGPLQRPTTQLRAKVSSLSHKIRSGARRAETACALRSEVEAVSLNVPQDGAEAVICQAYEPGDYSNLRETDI
T1 sequence (P43140 whole entry): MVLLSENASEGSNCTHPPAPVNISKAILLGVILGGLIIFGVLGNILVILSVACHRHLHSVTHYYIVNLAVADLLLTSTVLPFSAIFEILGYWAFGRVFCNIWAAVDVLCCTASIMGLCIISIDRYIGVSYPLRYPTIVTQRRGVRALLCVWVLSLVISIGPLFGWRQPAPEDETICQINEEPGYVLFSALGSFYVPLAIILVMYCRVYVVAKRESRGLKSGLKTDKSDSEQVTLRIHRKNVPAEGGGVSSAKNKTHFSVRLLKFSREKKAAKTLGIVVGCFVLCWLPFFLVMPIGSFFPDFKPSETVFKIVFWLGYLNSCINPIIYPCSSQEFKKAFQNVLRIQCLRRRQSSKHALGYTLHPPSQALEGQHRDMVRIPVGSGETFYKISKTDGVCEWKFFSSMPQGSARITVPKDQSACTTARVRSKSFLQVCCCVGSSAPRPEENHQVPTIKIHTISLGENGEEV
Briefly: (§1) Inhibition of specific [3H]-prazosin binding (0.2 nM) to rat brain membranes alpha-1 adrenergic receptor. In kind it is cell membranes, Membrane. In a few lines:
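Whole rat brain (minus cerebellum) from male Wistar rats (200–250 g), homogenized in ice-cold 50 mM Tris-HCl pH 7.7 and washed twice at 50000g. Bound ligand was collected by filtration and counted. IC50 was derived by log-probit analysis.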

Assay [2] has as its target T1, Adrenergic receptor alpha-1. Description: In vivo antagonist activity against (-)-phenylephrine-induced alpha-1 adrenergic receptor mediated vasoconstriction in pithed normotensive rats. Format: functional, organism-based.
Assay [3] shares this target. The assay is described as §1. Format: cell membranes, Membrane. In outline:
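Brain membranes were prepared from male Wistar rats (200–250 g, cerebellum removed) in ice-cold 50 mmol/L Tris-HCl, pH 7.7, with two 50000g spins, and used at 1 mg/mL protein (Lowry). […] Bound label was collected by vacuum filtration and counted. IC50 came from log probit analysis.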
The source holds these as a separate data set.

Assay [4] has the same target. Description: Antagonist activity against phenylephrine-induced alpha1- adrenoceptor mediated vasoconstriction in pithed normotensive rats. Format: functional.
For another assay, the species on record is Oryctolagus cuniculus. Briefly: Index of alpha1/alpha2 adrenoceptor antagonist selectivity at pre and postsynaptic sites in vitro. In kind it is functional.
Assay [5] has as its target Adrenergic receptor alpha-2 (Homo sapiens) (UniProt P08913+P18825+P18089). The following applies: Oryctolagus cuniculus.

One may read the IC50 as the concentration that inhibits the measured activity by half. The low end stands for higher potency, the high end for lower potency. By pA2 is commonly meant the negative logarithm of the molar antagonist concentration that doubles the agonist concentration needed for the same response. In assay [1], `CN1C[C@H](C(=O)N[C@]2(C)O[C@@]3(O)[C@@H]4CCCN4C(=O)[C@H](Cc4ccccc4)N3C2=O)C[C@@H]2c3cccc4[nH]cc(c34)C[C@H]21` [DIHYDROERGOTAMINE] gave an IC50 of 27 nM. The pA2 in assay [2] was 6.68.
In assay [3], `C=CCN1Cc2ccccc2-c2ccccc2C1` [AZAPETINE] showed an IC50 of 205 nM. The pA2 in assay [4] is listed as 6.09. In the assay listed under Oryctolagus cuniculus, this molecule registered a Selectivity index of 1.08. The molecule also gave a pC30 in assay [5] of 5.89.
